From ChEMBL document CHEMBL4680064, “Natural product inspired optimization of a selective TRPV6 calcium channel inhibitor” (RSC Med Chem, 2020)
Activity calls are given as the source filed them. No cut-off for these calls is given here.

Tests used:
[1] = biological target: T1, 5-hydroxytryptamine receptor 1A (Homo sapiens, UniProt P08908); experiment: Inhibition of human serotonin 5HT-1A receptor at 10 uM
T1 sequence (P08908 whole entry): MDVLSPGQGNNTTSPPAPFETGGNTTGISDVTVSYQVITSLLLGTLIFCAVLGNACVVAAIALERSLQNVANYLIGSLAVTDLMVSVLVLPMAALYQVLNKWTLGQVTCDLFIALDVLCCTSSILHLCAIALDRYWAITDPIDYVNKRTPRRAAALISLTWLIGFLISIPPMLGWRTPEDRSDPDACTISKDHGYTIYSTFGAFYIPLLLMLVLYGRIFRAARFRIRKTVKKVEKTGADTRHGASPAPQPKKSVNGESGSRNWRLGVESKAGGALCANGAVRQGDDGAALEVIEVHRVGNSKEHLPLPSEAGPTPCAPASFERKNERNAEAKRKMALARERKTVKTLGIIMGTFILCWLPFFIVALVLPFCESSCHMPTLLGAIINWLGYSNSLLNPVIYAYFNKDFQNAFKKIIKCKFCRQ

[2] = Inhibition of SOCE in human MDA-MB-231 cells at 5 uM pretreated for 20 mins followed by Tg addition for 10 mins followed by CaCl2 addition by FLIPR assay; format: cell-based; conditions: mda-mb-231, 0.5 h, time 30 min
How it was run: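 MDA-MB-231 cells at 6 x 10⁴ cells/well in phenol-red-free RPMI with 10% FBS, assayed 16 h later. Loaded in nominally Ca²⁺-free buffer with calcium-5 for 40 min at 37 °C. Compound, with GSK-7975A as reference, given for 20 min. After a 50 s baseline, thapsigargin was added and followed for 10 min, then CaCl2 was added. SOCE taken as AUC of the Ca²⁺ entry trace.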

T47D [3] = experiment: Antiproliferative activity against human T47D cells assessed as cell growth inhibition at 0.4 to 100 uM after 6 days by XTT assay; format: cell-based; conditions: human, t47d, 144 h, 100 µM; dose 0.4-100 µM, time 6 day
How it was run: (§1)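 Cells grown in RPMI with 10% FBS, 2 mM L-glutamine, penicillin/streptomycin and 1% non-essential amino acids. Seeded at 5 x 10³ cells/well and left 24 h at 37 °C, then treated at 100 μM to 0.4 μM. Exposure 6 days at 37 °C with fresh treatment medium every 48 h. Doxorubicin 10 μM and DMSO 0.01% served as controls. XTT with 1.25% PMS for 2 h; absorbance at 450 minus 650 nm, as % viable versus DMSO. Curves fitted by four-parameter non-linear regression. Mean ± SEM, n = 3/concentration, ≥3 independent experiments.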

[4] = biological target: Voltage-gated inwardly rectifying potassium channel KCNH2 (Homo sapiens, UniProt Q12809); experiment: Inhibition of human ERG at 10 uM
D(2) dopamine receptor = D(2) dopamine receptor (Homo sapiens, UniProt P14416); experiment: Inhibition of human dopamine D2S receptor at 10 uM
MCF7 = experiment: Antiproliferative activity against human MCF7 cells assessed as cell growth inhibition at 0.4 to 100 uM after 6 days by XTT assay; format: cell-based; conditions: mcf7, 144 h, dose 0.4-100 µM, time 6 day; how it was run: as §1
Mu-type opioid receptor = Mu-type opioid receptor (Homo sapiens, UniProt P35372); experiment: Inhibition of human mu-opioid receptor at 10 uM
D(1A) dopamine receptor = D(1A) dopamine receptor (Homo sapiens, UniProt P21728); experiment: Inhibition of human dopamine D1 receptor at 10 uM
[5] = Inhibition of rat L-type calcium channel (diltiazem site) at 10 uM
[6] = biological target: T2, Alpha-1A adrenergic receptor (Homo sapiens, UniProt P35348); experiment: Inhibition of human alpha1A adrenergic receptor at 10 uM
T2 sequence (P35348 whole entry): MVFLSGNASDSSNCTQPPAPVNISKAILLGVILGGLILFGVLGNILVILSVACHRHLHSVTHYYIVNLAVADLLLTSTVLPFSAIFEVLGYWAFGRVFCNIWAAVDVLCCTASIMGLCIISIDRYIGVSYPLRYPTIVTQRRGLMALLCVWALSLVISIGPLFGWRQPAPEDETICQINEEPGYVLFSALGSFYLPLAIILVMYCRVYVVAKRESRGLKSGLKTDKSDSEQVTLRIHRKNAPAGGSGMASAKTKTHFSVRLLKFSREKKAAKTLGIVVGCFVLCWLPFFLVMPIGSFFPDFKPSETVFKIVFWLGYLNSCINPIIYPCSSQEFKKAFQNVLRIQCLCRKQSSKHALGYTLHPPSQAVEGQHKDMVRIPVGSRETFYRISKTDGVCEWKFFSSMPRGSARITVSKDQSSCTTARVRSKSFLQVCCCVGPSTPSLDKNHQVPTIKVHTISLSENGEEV

HEK293 = experiment: Effect on cadmium induced toxicity in wild type human HEK293 cells assessed as cell survival at 1 to 10 uM incubated for 24 hrs by XTT assay; format: functional, cell-based; conditions: dose 1-10 µM
How it was run: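 HEK293 wt or HEK-hTRPV6 cells in DMEM with 10% FBS, glutamine, penicillin/streptomycin and non-essential amino acids. Seeded at 1.5 x 10⁴ cells/well and left 24 h, then given CdCl2 at 50 to 0.05 µM with or without test compound at 1.0 or 10 µM; blank was 0.01% DMSO. Incubation 24 h at 37 °C. XTT/PMS read for 2 h at A450−A650, as % viable versus blank. n = 4/concentration, 2 independent experiments.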

T47D [7] = experiment: Cytotoxicity against human T47D cells assessed as induction of cell morphological changes at 100 uM by inverted microscopic analysis; format: cell-based
How it was run: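 T47D cells, cultured and treated as in the 6-day XTT proliferation assay, were photographed for morphology after exposure at 100 μM and compared with control cultures.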

MDA-MB-231 = experiment: Antiproliferative activity against human MDA-MB-231 cells assessed as cell growth inhibition at 0.4 to 100 uM after 6 days by XTT assay; format: cell-based; conditions: mda-mb-231, 144 h, dose 0.4-100 µM, time 6 day; how it was run: as §1
[8] = biological target: T3, Muscarinic acetylcholine receptor M2 (Homo sapiens, UniProt P08172); experiment: Inhibition of human muscarinic M2 receptor at 10 uM
T3 sequence (P08172 whole entry): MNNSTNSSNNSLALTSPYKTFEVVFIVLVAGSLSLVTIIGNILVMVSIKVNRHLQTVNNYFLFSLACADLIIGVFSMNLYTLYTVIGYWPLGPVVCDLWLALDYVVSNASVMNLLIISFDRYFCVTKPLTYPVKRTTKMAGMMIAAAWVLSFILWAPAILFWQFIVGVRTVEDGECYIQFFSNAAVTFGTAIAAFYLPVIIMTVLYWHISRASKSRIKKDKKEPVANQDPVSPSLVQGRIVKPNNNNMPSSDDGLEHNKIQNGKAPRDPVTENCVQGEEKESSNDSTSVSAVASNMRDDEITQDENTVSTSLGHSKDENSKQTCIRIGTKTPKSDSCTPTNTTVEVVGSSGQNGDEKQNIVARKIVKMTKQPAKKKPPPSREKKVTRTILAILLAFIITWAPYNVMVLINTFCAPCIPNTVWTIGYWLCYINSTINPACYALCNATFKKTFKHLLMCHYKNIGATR

Voltage-gated inwardly rectifying potassium channel KCNH2, sequence (Q12809 whole entry): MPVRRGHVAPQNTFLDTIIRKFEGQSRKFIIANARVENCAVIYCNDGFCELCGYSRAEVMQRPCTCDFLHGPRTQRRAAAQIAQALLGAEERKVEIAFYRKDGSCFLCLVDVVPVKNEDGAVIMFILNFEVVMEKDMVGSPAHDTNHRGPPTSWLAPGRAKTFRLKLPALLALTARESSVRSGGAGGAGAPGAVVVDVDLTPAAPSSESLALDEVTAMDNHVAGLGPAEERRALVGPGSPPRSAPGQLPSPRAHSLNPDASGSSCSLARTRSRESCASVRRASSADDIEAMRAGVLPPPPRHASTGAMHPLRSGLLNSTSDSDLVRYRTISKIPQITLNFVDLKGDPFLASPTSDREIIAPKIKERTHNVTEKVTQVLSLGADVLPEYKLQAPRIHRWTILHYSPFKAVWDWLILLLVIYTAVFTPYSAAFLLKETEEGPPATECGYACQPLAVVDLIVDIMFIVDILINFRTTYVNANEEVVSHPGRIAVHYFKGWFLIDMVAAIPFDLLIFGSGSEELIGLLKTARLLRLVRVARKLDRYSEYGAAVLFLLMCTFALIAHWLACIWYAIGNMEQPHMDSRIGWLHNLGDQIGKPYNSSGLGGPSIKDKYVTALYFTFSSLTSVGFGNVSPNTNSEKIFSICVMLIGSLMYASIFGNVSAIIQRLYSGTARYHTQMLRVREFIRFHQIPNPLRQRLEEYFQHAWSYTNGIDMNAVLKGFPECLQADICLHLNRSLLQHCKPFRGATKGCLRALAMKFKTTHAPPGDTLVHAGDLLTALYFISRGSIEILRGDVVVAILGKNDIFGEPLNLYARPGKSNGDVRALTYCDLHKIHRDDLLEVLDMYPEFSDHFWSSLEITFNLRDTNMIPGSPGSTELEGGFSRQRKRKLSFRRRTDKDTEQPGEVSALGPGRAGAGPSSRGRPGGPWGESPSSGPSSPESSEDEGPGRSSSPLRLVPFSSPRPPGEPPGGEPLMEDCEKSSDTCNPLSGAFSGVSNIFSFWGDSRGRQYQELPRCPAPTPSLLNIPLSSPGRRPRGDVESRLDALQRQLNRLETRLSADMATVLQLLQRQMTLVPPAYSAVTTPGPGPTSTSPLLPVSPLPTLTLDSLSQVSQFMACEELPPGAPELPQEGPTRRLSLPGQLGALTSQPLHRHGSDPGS
D(2) dopamine receptor, sequence (P14416 whole entry): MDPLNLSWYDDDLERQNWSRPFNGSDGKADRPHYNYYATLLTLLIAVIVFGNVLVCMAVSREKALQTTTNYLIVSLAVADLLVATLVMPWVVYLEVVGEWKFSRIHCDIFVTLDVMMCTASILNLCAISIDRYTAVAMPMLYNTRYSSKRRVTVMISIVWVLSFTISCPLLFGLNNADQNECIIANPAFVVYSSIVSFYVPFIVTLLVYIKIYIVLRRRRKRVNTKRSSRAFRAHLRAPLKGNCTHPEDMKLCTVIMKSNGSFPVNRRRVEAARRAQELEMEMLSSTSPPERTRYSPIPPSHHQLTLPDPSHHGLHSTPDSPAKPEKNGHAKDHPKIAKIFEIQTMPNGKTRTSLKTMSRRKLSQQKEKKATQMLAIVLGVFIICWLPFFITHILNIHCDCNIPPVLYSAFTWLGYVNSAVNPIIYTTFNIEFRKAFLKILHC
D(1A) dopamine receptor, sequence (P21728 whole entry): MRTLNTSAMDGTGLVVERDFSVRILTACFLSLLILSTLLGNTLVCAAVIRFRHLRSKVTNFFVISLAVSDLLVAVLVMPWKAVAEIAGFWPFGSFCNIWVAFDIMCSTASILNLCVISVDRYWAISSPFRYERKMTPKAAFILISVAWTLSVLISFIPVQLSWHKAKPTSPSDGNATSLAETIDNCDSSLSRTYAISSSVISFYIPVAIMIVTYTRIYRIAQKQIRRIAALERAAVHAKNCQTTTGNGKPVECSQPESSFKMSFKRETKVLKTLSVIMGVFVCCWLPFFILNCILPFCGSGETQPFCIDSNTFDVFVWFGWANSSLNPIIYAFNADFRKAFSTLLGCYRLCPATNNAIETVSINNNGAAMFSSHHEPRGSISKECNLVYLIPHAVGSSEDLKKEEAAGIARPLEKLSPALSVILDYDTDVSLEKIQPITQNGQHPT
Mu-type opioid receptor, sequence (P35372 whole entry): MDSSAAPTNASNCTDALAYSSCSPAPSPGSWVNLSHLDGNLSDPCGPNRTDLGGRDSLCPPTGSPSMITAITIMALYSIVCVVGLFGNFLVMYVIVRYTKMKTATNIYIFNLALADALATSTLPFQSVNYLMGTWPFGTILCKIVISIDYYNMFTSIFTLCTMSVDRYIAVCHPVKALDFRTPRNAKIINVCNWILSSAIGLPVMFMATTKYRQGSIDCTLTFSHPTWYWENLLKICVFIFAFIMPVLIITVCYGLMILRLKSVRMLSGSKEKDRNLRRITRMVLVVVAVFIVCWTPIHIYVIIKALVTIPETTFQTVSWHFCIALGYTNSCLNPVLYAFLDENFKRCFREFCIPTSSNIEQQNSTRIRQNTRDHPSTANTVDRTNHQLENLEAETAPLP

inhibition (INH) [1]: Not Active
inhibition (INH) [2]: Not Active
inhibition (INH) (D(2) dopamine receptor): Not Active
inhibition (INH) (Mu-type opioid receptor): Not Active
inhibition (INH) (D(1A) dopamine receptor): Not Active
inhibition (INH) [5]: Not Active
inhibition (INH) [6]: Not Active
inhibition (INH) [8]: Not Active
SMILES: O=c1ccc(CN2CCN([C@H]3CC[C@@](O)(c4cccc(C(F)(F)F)c4)CC3)CC2)c[nH]1
Activity (T47D [3]): Non-Toxic
inhibition (INH) [4]: Not Active
Activity (MCF7): Non-Toxic
Activity (HEK293): inactive
Activity (T47D [7]): Non-Toxic
Activity (MDA-MB-231): Non-Toxic
